Measured values taken from ChEMBL document CHEMBL1147105, “In vitro and in vivo activities of PD 0305970 and PD 0326448, new bacterial gyrase/topoisomerase inhibitors with potent antibacterial activities versus multidrug-resistant gram-positive and fastidious organism groups” (2007).

Legend:
Type in all cases: functional
Enterococcus gallinarum = experiment: Antibacterial activity against Enterococcus gallinarum
Streptococcus mitis = experiment: Antibacterial activity against Streptococcus mitis
Procedure, shortened: (§1)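 Broth microdilution MIC following CLSI guidelines, in cation-adjusted Mueller-Hinton broth with 3% lysed horse blood. Plates incubated at 35°C. Clinical isolates and reference strains, with identity confirmed by standard microbiological methods.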

Enterococcus faecalis [1] = experiment: Antibacterial activity against VanB-resistant Enterococcus faecalis
Procedure, shortened: (§2)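 Broth microdilution MIC per CLSI guidelines, incubated at 35°C. Cation-adjusted Mueller-Hinton broth for nonfastidious organisms and staphylococci. Streptococci tested in the same broth with 3% lysed horse blood. Anaerobes tested in supplemented Brucella broth inside an anaerobe chamber (5% CO2, 5% H2, 90% N2), read after 48 h. Strains were mainly recent clinical isolates with confirmed identity.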

[2] = test system: Fusobacterium necrophorum; experiment: Antibacterial activity against Fusobacterium necrophorum
Procedure, shortened: (§3)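 Anaerobic broth microdilution MIC following CLSI guidelines, in supplemented Brucella broth. Run in an anaerobe chamber under 5% CO2, 5% H2 and 90% N2 at 35°C, and read after 48 h. Reported as MIC range, MIC50 and MIC90.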

[3] = test system: Bacteroides thetaiotaomicron; experiment: Antibacterial activity against Bacteroides thetaiotaomicron; procedure, shortened: as §3
Staphylococcus aureus [4] = experiment: Antibacterial activity against oxacillin-resistant Staphylococcus aureus; procedure, shortened: as §2
Klebsiella pneumoniae = experiment: Antibacterial activity against Klebsiella pneumoniae
Procedure, shortened: (§4)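 Broth microdilution MIC following CLSI guidelines, in cation-adjusted Mueller-Hinton broth, incubated at 35°C. Recent clinical isolates and reference strains, with identity confirmed by automated and standard microbiological methods. Results reported as MIC range, MIC50 and MIC90.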

Proteus mirabilis = experiment: Antibacterial activity against Proteus mirabilis; procedure, shortened: as §4
Streptococcus sanguinis = experiment: Antibacterial activity against Streptococcus sanguis; procedure, shortened: as §1
[5] = test system: Prevotella melaninogenica; experiment: Antibacterial activity against Prevotella melaninogenica; procedure, shortened: as §3
Staphylococcus aureus [6] = experiment: Antibacterial activity against vancomycin-intermediate Staphylococcus aureus; procedure, shortened: as §2
Enterobacter cloacae = experiment: Antibacterial activity against Enterobacter cloacae; procedure, shortened: as §4
[7] = test system: Stenotrophomonas maltophilia; experiment: Antibacterial activity against Stenotrophomonas maltophilia; procedure, shortened: as §4
Shigella flexneri = experiment: Antibacterial activity against Shigella flexneri; procedure, shortened: as §4
[8] = test system: Staphylococcus haemolyticus; experiment: Antibacterial activity against Staphylococcus haemolyticus
Procedure, shortened: (§5)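 Broth microdilution MIC following CLSI guidelines, in cation-adjusted Mueller-Hinton broth containing 3% lysed horse blood, incubated at 35°C. Clinical isolates with identity confirmed. Reported as MIC range, MIC50 and MIC90.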

Klebsiella aerogenes = experiment: Antibacterial activity against Enterobacter aerogenes; procedure, shortened: as §4
Streptococcus pneumoniae = experiment: Antibacterial activity against penicillin-resistant Streptococcus pneumoniae; procedure, shortened: as §2
Haemophilus influenzae = experiment: Antibacterial activity against beta-lactamase negative Haemophilus influenzae
Procedure, shortened: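 Broth microdilution MIC following CLSI guidelines, in Haemophilus test medium at 35°C.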

Actinomyces sp. = experiment: Antibacterial activity against Actinomyces sp.
Enterococcus faecium = experiment: Antibacterial activity against Enterococcus faecium; procedure, shortened: as §2
Staphylococcus aureus [9] = experiment: Antibacterial activity against oxacillin-susceptible Staphylococcus aureus
Procedure, shortened: (§6)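 MIC by CLSI broth microdilution for nonfastidious organisms, in cation-adjusted Mueller-Hinton broth incubated at 35°C.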

Prevotella bivia = experiment: Antibacterial activity against Prevotella bivia; procedure, shortened: as §3
Streptococcus equinus = experiment: Antibacterial activity against Streptococcus bovis; procedure, shortened: as §1
Enterococcus faecalis [10] = experiment: Antibacterial activity against Enterococcus faecalis; procedure, shortened: as §2
[11] = test system: Staphylococcus epidermidis; experiment: Antibacterial activity against oxacillin-susceptible Staphylococcus epidermidis; procedure, shortened: as §6
Citrobacter freundii = experiment: Antibacterial activity against Citrobacter freundii; procedure, shortened: as §4
Alloiococcus otitis = experiment: Antibacterial activity against Alloiococcus otitidis
Procedure, shortened: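 MIC by broth microdilution following CLSI guidelines, in cation-adjusted Mueller-Hinton broth with 3% lysed horse blood. Incubated at 35°C and read after 48 h. Reported as MIC range, MIC50 and MIC90.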

Prevotella corporis = experiment: Antibacterial activity against Prevotella corporis; procedure, shortened: as §3
Fusobacterium sp. = experiment: Antibacterial activity against Fusobacterium sp.; procedure, shortened: as §3
Clostridium perfringens = experiment: Antibacterial activity against Clostridium perfringens; procedure, shortened: as §2
Listeria monocytogenes = experiment: Antibacterial activity against Listeria monocytogenes; procedure, shortened: as §5
Serratia marcescens = experiment: Antibacterial activity against Serratia marcescens; procedure, shortened: as §4
Enterococcus faecalis [12] = experiment: Antibacterial activity against beta-lactamase positive Enterococcus faecalis; procedure, shortened: as §6
Prevotella buccae = experiment: Antibacterial activity against Prevotella buccae; conditions: Segatella buccae; procedure, shortened: as §3
Streptococcus agalactiae = experiment: Antibacterial activity against Streptococcus agalactiae; procedure, shortened: as §5
Citrobacter koseri = experiment: Antibacterial activity against Citrobacter diversus; procedure, shortened: as §4
[13] = test system: Enterococcus casseliflavus; experiment: Antibacterial activity against Enterococcus casseliflavus

C[C@H]1NCc2cc(-c3ccc4c(=O)c(C(=O)O)cn(C5CC5)c4c3OC(F)F)ccc21 [GARENOXACIN]
0.5 µg/mL: MIC50 (Proteus mirabilis) | MIC50 (Clostridium perfringens) | MIC90 (Listeria monocytogenes) | MIC90 [13]
0.06 µg/mL: MIC50 [8] | MIC50 (Staphylococcus aureus [9]) | MIC90 (Staphylococcus aureus [9]) | MIC [11]
2 µg/mL: MIC50 (Enterococcus faecalis [1]) | MIC50 [3] | MIC50 (Staphylococcus aureus [4]) | MIC90 (Staphylococcus aureus [4]) | MIC90 (Enterobacter cloacae) | MIC50 (Klebsiella aerogenes) | MIC50 (Enterococcus faecalis [10])
0.2 µg/mL: MIC90 (Enterococcus gallinarum)
> 64 µg/mL: MIC90 (Klebsiella aerogenes) | MIC90 (Citrobacter freundii)
0.03 µg/mL: MIC50 (Shigella flexneri) | MIC50 (Streptococcus pneumoniae) | MIC90 (Haemophilus influenzae)
16 µg/mL: MIC90 (Proteus mirabilis)
0.125 µg/mL: MIC50 (Streptococcus mitis) | MIC [2] | MIC50 (Streptococcus sanguinis) | MIC50 (Enterobacter cloacae) | MIC90 (Shigella flexneri) | MIC90 (Streptococcus pneumoniae) | MIC (Actinomyces sp.) | MIC (Fusobacterium sp.) | MIC (Enterococcus faecalis [12]) | MIC50 (Streptococcus agalactiae) | MIC90 (Streptococcus agalactiae) | MIC50 (Citrobacter koseri)
4 µg/mL: MIC90 [3] | MIC50 [7] | MIC90 [8] | MIC90 (Enterococcus faecalis [10])
0.25 µg/mL: MIC50 (Enterococcus gallinarum) | MIC90 (Streptococcus mitis) | MIC50 (Klebsiella pneumoniae) | MIC90 (Streptococcus sanguinis) | MIC50 [5] | MIC50 (Prevotella bivia) | MIC50 (Streptococcus equinus) | MIC90 (Streptococcus equinus) | MIC50 (Prevotella corporis) | MIC50 (Listeria monocytogenes) | MIC50 (Prevotella buccae) | MIC90 (Citrobacter koseri) | MIC50 [13]
8 µg/mL: MIC90 (Enterococcus faecalis [1]) | MIC90 [7] | MIC50 (Enterococcus faecium) | MIC90 (Serratia marcescens)
0.008 µg/mL: MIC50 (Haemophilus influenzae)
32 µg/mL: MIC90 (Enterococcus faecium)
≤ 0.001 µg/mL: MIC50 (Alloiococcus otitis) | MIC90 (Alloiococcus otitis)
1 µg/mL: MIC90 (Klebsiella pneumoniae) | MIC90 [5] | MIC (Staphylococcus aureus [6]) | MIC90 (Prevotella bivia) | MIC50 (Citrobacter freundii) | MIC90 (Prevotella corporis) | MIC90 (Clostridium perfringens) | MIC50 (Serratia marcescens) | MIC90 (Prevotella buccae)
